Test results: ChEMBL document CHEMBL3232713, “Synthesis, antiproliferative and anti-dengue virus evaluations of 2-aroyl-3-arylquinoline derivatives” (Eur J Med Chem, 2014)
Activity calls are given as the source filed them. The rule behind the calls is not given here.

Assays:
[1] = Cytotoxicity against human HuH7 cells assessed as cell viability at 20 uM after 3 days by XTT assay; type: cell-based, Huh-7; settings: read-out: Activity
[2] = test system: dengue virus type 2; assay: Antiviral activity against DENV2 16681 infected in human Huh-7 cells assessed as reduction of viral NS2B protein expression at 5 to 20 uM after 3 days by Western blot analysis; type: functional, organism-based
Method in brief: (§1)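 Huh-7-DV-Fluc cells exposed 3 days to compound at 5 and 20 µM, or 5–40 µM for dose series, 0.1% DMSO mock; lysates immunoblotted with rabbit polyclonal anti-NS2B (1:3000), GAPDH (1:10000) as loading control.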

[3] = test system: dengue virus type 2; assay: Antiviral activity against DENV2 16681 infected in human Huh-7 cells at 20 uM after 3 days by luciferase reporter gene assay; type: functional; settings: Dengue virus, 16681, Huh-7, 72 h
[4] = test system: dengue virus type 2; assay: Antiviral activity against DENV2 16681 infected in human Huh-7 cells at 5 uM after 3 days by luciferase reporter gene assay; type: functional; settings: Dengue virus, 16681, Huh-7, 72 h
[5] = Cytotoxicity against human HuH7 cells assessed as cell viability after 3 days by XTT assay; type: cell-based, Huh-7
[6] = test system: dengue virus type 2; assay: Antiviral activity against DENV2 16681 infected in human Huh-7 cells assessed as reduction of viral NS5 mRNA expression at 5 to 20 uM after 3 days by RT-PCR analysis; type: functional, organism-based
Method in brief: (§2)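 Huh-7-DV-Fluc cells treated 3 days with compound at 5 and 20 µM (dose series 5–40 µM), 0.1% DMSO mock; total RNA extracted, DENV2 RNA quantified by RT-qPCR normalized to cellular GAPDH mRNA; mean ± SD of triplicate experiments.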

[7] = Selectivity index, ratio of CC50 for human HuH7 cells to IC50 for DENV2 16681; type: functional, Huh-7
[8] = test system: dengue virus type 2; assay: Antiviral activity against DENV2 16681 infected in human Huh-7 cells after 3 days by luciferase reporter gene assay; type: functional, organism-based; settings: Dengue virus, 16681, Huh-7, 72 h
[9] = Cytotoxicity against human HuH7 cells assessed as cell viability at 100 uM after 3 days by XTT assay; type: cell-based, Huh-7; settings: read-out: Activity
[10] = test system: A549; assay: Antiproliferative activity against human A549 cells after 3 days by XTT assay; type: functional, cell-based; settings: A549, 72 h
[11] = Antiproliferative activity against human HuH7 cells after 3 days by XTT assay; type: functional, cell-based; settings: Huh-7, 72 h
[12] = Antiproliferative activity against human H1299 cells after 3 days by XTT assay; type: functional, cell-based; settings: NCI-H1299, 72 h
[13] = test system: MDA-MB-231; assay: Antiproliferative activity against human MDA-MB-231 cells after 3 days by XTT assay; type: functional, cell-based; settings: MDA-MB-231, 72 h
[14] = test system: MCF7; assay: Antiproliferative activity against human MCF7 cells after 3 days by XTT assay; type: functional, cell-based; settings: MCF7, 72 h
[15] = test system: West Nile virus; assay: Antiviral activity against West Nile virus by cell based assay; type: functional, organism-based
[16] = test system: dengue virus type 2; assay: Antiviral activity against DENV2 by cell based assay; type: functional, organism-based
[17] = test system: dengue virus type 2; assay: Antiviral activity against DENV2 16681 infected in human Huh-7 cells assessed as reduction of viral NS2B protein expression after 3 days by Western blot analysis; type: functional, organism-based; method in brief: as §1
[18] = test system: dengue virus type 2; assay: Antiviral activity against DENV2 16681 infected in human Huh-7 cells assessed as reduction of viral NS5 mRNA expression after 3 days by RT-PCR analysis; type: functional, organism-based; method in brief: as §2
[19] = test system: MDA-MB-231; assay: Growth inhibition of human MDA-MB-231 cells; type: functional
[20] = Growth inhibition of human Hep3B cells; type: functional, Hep 3B2

## COc1ccc(-c2cc3ccccc3nc2C(O)c2ccc(OC)cc2)cc1 (stereo not given)
[1]
  viability at 72 h, 20 µM: 71.1%
[2]
  Activity: Active
[3]
  inhibition at 20 µM: 58.5%
[4]
  inhibition at 5 µM: 33.5%
[5]
  CC50 at 72 h: 63.1 µM
[6]
  Activity: Active
[7]
  Ratio CC50/IC50: 3.47
[8]
  IC50: 18.2 µM
[9]
  viability at 72 h, 100 µM: 31.9%

## O=C(c1ccc(OCCN2CCCCC2)cc1)c1nc2ccccc2cc1-c1ccc(OCCN2CCCCC2)cc1
[10]
  IC50: 6.53 µM
[1]
  viability at 72 h, 20 µM: 18.4%
[11]
  IC50: 6.59 µM
[12]
  IC50: 6.18 µM
[13]
  IC50: 7.99 µM
[9]
  viability at 72 h, 100 µM: 15.8%
[14]
  IC50: 4.66 µM

## OC(c1ccccc1)c1nc2ccccc2cc1-c1ccc(F)cc1 (stereo not given)
[1]
  viability at 72 h, 20 µM: 109%
[3]
  inhibition at 20 µM: 10.2%
[4]
  inhibition at 5 µM: 13.1%
[9]
  viability at 72 h, 100 µM: 90.9%

## COc1ccc(-c2cc3cc(OC)ccc3nc2C(O)c2ccccc2)cc1 (stereo not given)
[1]
  viability at 72 h, 20 µM: 87.7%
[2]
  Activity: Active
[3]
  inhibition at 20 µM: 61.2%
[4]
  inhibition at 5 µM: 38%
[5]
  CC50 at 72 h: 68.9 µM
[6]
  Activity: Active
[7]
  Ratio CC50/IC50: 4.87
[8]
  IC50: 14.1 µM
[9]
  viability at 72 h, 100 µM: 26%

## CCOc1ccc2nc(C)cc(Nc3ccc(OCc4ccccc4Cl)cc3)c2c1
[15]
  IC50: 1.9 µM
[16]
  IC50: 5 µM

## CC[C@@]1(O)C(=O)OCc2c1cc1n(c2=O)Cc2cc3c(CN(C)C)c(O)ccc3nc2-1 [TOPOTECAN]
[11]
  IC50: 8.61 µM
[13]
  IC50: < 0.1 µM

## O=C(c1ccc(OCCN2CCCC2)cc1)c1nc2ccccc2cc1-c1ccc(OCCN2CCCC2)cc1
[10]
  IC50: 7.38 µM
[1]
  viability at 72 h, 20 µM: 15.5%
[11]
  IC50: 8.68 µM
[12]
  IC50: 5.68 µM
[13]
  IC50: 8.42 µM
[9]
  viability at 72 h, 100 µM: 16.6%
[14]
  IC50: 4.59 µM

## COc1ccc(-c2cc3cc(F)ccc3nc2C(=O)c2ccccc2)cc1
[1]
  viability at 72 h, 20 µM: 96%
[3]
  inhibition at 20 µM: 5.11%
[4]
  inhibition at 5 µM: 7.24%
[9]
  viability at 72 h, 100 µM: 89.7%

## CN(C)CCCOc1ccc(C(=O)c2nc3ccccc3cc2-c2ccc(OCCCN(C)C)cc2)cc1
[10]
  IC50: 6.35 µM
[1]
  viability at 72 h, 20 µM: 17.6%
[11]
  IC50: 6.44 µM
[12]
  IC50: 4.98 µM
[13]
  IC50: 7.14 µM
[9]
  viability at 72 h, 100 µM: 19.2%
[14]
  IC50: 4.47 µM

## O=C(c1ccc(O)cc1)c1nc2ccccc2cc1-c1ccc(O)cc1
[1]
  viability at 72 h, 20 µM: 90.3%
[2]
  Activity: Active
[3]
  inhibition at 20 µM: 62.1%
[4]
  inhibition at 5 µM: 38.7%
[5]
  CC50 at 72 h: > 100 µM
[6]
  Activity: Active
[7]
  Ratio CC50/IC50: >7.6
[17]
  Activity: Dose-dependent effect
[18]
  Activity: Dose-dependent effect
[8]
  IC50: 13.2 µM
[9]
  viability at 72 h, 100 µM: 65.1%

## COc1ccc(-c2cc3ccccc3nc2C(=O)c2ccccc2)cc1
[1]
  viability at 72 h, 20 µM: 93.1%
[3]
  inhibition at 20 µM: 6.93%
[4]
  inhibition at 5 µM: 3.12%
[9]
  viability at 72 h, 100 µM: 87.8%

## O=C(c1ccccc1)c1nc2ccc(F)cc2cc1-c1ccc(F)cc1
[1]
  viability at 72 h, 20 µM: 96.3%
[3]
  inhibition at 20 µM: 9.13%
[4]
  inhibition at 5 µM: 32.1%
[9]
  viability at 72 h, 100 µM: 75.1%

## O=C(c1ccc(O)cc1)c1nc2ccccc2cc1-c1ccc(OCCN2CCCC2)cc1
[10]
  IC50: > 10 µM
[1]
  viability at 72 h, 20 µM: 91%
[11]
  IC50: > 10 µM
[12]
  IC50: > 10 µM
[13]
  IC50: > 10 µM
[9]
  viability at 72 h, 100 µM: 18.1%
[14]
  IC50: > 10 µM

## COc1ccc(-c2cc3cc(OC)ccc3nc2C(=O)c2ccccc2)cc1
[1]
  viability at 72 h, 20 µM: 87.6%
[3]
  inhibition at 20 µM: 53.1%
[4]
  inhibition at 5 µM: 36.2%
[5]
  CC50 at 72 h: > 100 µM
[7]
  Ratio CC50/IC50: >5.76
[8]
  IC50: 17.4 µM
[9]
  viability at 72 h, 100 µM: 84.3%

## COc1ccc(-c2cc3ccccc3nc2C(O)c2cc(OC)c(OC)c(OC)c2)cc1 (stereo not given)
[1]
  viability at 72 h, 20 µM: 93.6%
[3]
  inhibition at 20 µM: 38.2%
[4]
  inhibition at 5 µM: 22.3%
[9]
  viability at 72 h, 100 µM: 62.5%

## COc1ccc(-c2cc3ccccc3nc2C(O)c2ccccc2)cc1 (stereo not given)
[1]
  viability at 72 h, 20 µM: 96.6%
[2]
  Activity: Active
[3]
  inhibition at 20 µM: 65.1%
[4]
  inhibition at 5 µM: 45.3%
[5]
  CC50 at 72 h: > 100 µM
[6]
  Activity: Active
[7]
  Ratio CC50/IC50: >7.96
[17]
  Activity: Dose-dependent effect
[18]
  Activity: Dose-dependent effect
[8]
  IC50: 12.6 µM
[9]
  viability at 72 h, 100 µM: 68.1%

## Fc1ccc2nc(-c3ccc(OCCN4CCCCC4)cc3)c(-c3ccc(OCCN4CCCCC4)cc3)cc2c1
[19]
  GI50: 0.72 µM
[20]
  GI50: 0.71 µM

## COc1ccc(-c2cc3ccccc3nc2C(=O)c2cc(OC)c(OC)c(OC)c2)cc1
[10]
  IC50: > 10 µM
[1]
  viability at 72 h, 20 µM: 74.1%
[11]
  IC50: > 10 µM
[12]
  IC50: > 10 µM
[13]
  IC50: > 10 µM
[9]
  viability at 72 h, 100 µM: 35.1%
[14]
  IC50: > 10 µM

## OC(c1ccccc1)c1nc2ccc(F)cc2cc1-c1ccc(F)cc1 (stereo not given)
[1]
  viability at 72 h, 20 µM: 129%
[3]
  inhibition at 20 µM: 23.1%
[4]
  inhibition at 5 µM: 22.2%
[9]
  viability at 72 h, 100 µM: 92.3%

## O=C(c1ccc(O)cc1)c1nc2ccccc2cc1-c1ccc(OCCN2CCCCC2)cc1
[10]
  IC50: > 10 µM
[1]
  viability at 72 h, 20 µM: 77.5%
[11]
  IC50: > 10 µM
[12]
  IC50: > 10 µM
[13]
  IC50: > 10 µM
[9]
  viability at 72 h, 100 µM: 19.5%
[14]
  IC50: > 10 µM

## COc1ccc(-c2cc3cc(F)ccc3nc2C(O)c2ccccc2)cc1 (stereo not given)
[1]
  viability at 72 h, 20 µM: 87.4%
[3]
  inhibition at 20 µM: 19.1%
[4]
  inhibition at 5 µM: 16.1%
[9]
  viability at 72 h, 100 µM: 30.7%

## NC(=O)c1ncn([C@@H]2O[C@H](CO)[C@@H](O)[C@H]2O)n1 [RIBAVIRIN]
[1]
  viability at 72 h, 20 µM: 71.4%
[3]
  inhibition at 20 µM: 67.5%
[4]
  inhibition at 5 µM: 32%
[5]
  CC50 at 72 h: 56.3 µM
[7]
  Ratio CC50/IC50: 4.47
[8]
  IC50: 12.6 µM
[9]
  viability at 72 h, 100 µM: 26.8%

## COc1ccc(C(=O)c2nc3ccccc3cc2-c2ccc(OC)cc2)cc1
[1]
  viability at 72 h, 20 µM: 96.1%
[3]
  inhibition at 20 µM: 14.1%
[4]
  inhibition at 5 µM: 10.1%
[9]
  viability at 72 h, 100 µM: 68.2%

## CN(C)CCCOc1ccc(-c2cc3ccccc3nc2C(=O)c2ccc(O)cc2)cc1
[10]
  IC50: > 10 µM
[1]
  viability at 72 h, 20 µM: 80.4%
[11]
  IC50: > 10 µM
[12]
  IC50: > 10 µM
[13]
  IC50: > 10 µM
[9]
  viability at 72 h, 100 µM: 16.8%
[14]
  IC50: > 10 µM

## O=C(c1ccccc1)c1nc2ccccc2cc1-c1ccc(F)cc1
[1]
  viability at 72 h, 20 µM: 74.8%
[3]
  inhibition at 20 µM: 14.1%
[4]
  inhibition at 5 µM: 20.1%
[9]
  viability at 72 h, 100 µM: 45.9%
